Screens (PubChem)
Most compounds without a hit are left out; they make up all but 1.1% or so of the library.
Bfl-1 A1 inh – inhibitors of the anti-apoptotic protein A1, read as caspase activation. MEF A1-2A-BIM cells, Caspase-Glo 3/7 luminescence, 3 h; percent of clofoctol response, vehicle zero. caspase activation, % (no concentration beside the values). hit rate 0.066% among 330,000. AID 2462;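 active means over half of replicate activation scores above 10%, or exactly half above 10 with the replicate mean above 10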
NPR1 activator – GC-A (human) enzyme activation | activation, % at 10 µM | hit rate 0.14% among 370,000 | P16066 | HEK293 GC-A cells, cGMP TR-FRET, EC30 ANP; 0% at EC30 ANP, 100% saturating ANP; in the data active means activation above about 40%
MT1-MMP act inh – blocks activation of human MT1-MMP | P50281 | hit rate 0.061% among 360,000 | GFP/RFP ratio change, % at 20 µM | HT1080 RFP-PRO-GFP cells, GFP/RFP ratio fluorescence, overnight; percent of plate control window, DMSO zero;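 active means GFP/RFP ratio change of at least 30% with cell ATP level not reduced by more than half and red fluorescence within 50% of control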
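Test system: HT1080 RFP-PRO-GFP cells; Benchmarks: DMSO and RFP-L50D-GFP cell wells; Timing: cells overnight before dosing, compound overnight, 37 °C, 5% CO2; Compound: one 20 µM compound dose with 1% DMSO; Read-out: GFP/RFP fluorescence ratio.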
NPR2 activator – GC-B (human) receptor activation; P20594; activation, % at 10 µM; hit rate 0.11% among 370,000; HEK293-GC-B cells, CNP EC30, cGMP TR-FRET; 0% at EC30 CNP, 100% saturating CNP;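 active means activation at 10 µM reaching about 35% in either raw or pattern-adjusted values, limit read from the data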
SKN-1 block – C. elegans SKN-1 inhibition; C. elegans VP596 Pgst-4::GFP/RFP ratio, acrylamide-induced, 24 h; inhibition, % at 21.8 µM; hit rate 0.49% among 360,000; AID 624304;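 active means interference check ratio from 0.5 to 1.5 plus GFP to RFP signal ratio inhibition reaching or exceeding a fixed threshold, cut at about 30% in these data, passing the limit was not always enough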
TbMetRS inhib – blocks T. brucei methionyl-tRNA synthetase activity. purified T. brucei MetRS, ATP depletion, Kinase-Glo luminescence. inhibition, % at 11.9 µM. hit rate 0.4% among 360,000. AID 624268;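 active means inhibition above a per-plate cutoff of the control wells' mean inhibition plus 3 SD, cut at about 5.5% in these data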;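 further: 0% = DMSO wells median and 100% = median of wells with control inhibitor compound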
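System: purified T. brucei MetRS enzyme / Detection: Kinase-Glo luciferase luminescence reporting remaining unconsumed ATP / Medium: HEPES buffer with MgCl2, KCl, DTT, spermine, BSA, pyrophosphatase / Replication: singlicate, one well per compound / Evaluation: percent inhibition relative to median high and low control wells / Schedule: 2 h aminoacylation at 25 °C after 15 min preincubation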
TbMetRS confirm – confirmation of Trypanosoma brucei MetRS inhibitors. shares compounds with TbMetRS inhib. T. brucei MetRS enzyme, luminescence (ATP depletion). inhibition, % at 11.9 µM. hit rate 93% among 1,400; in the data active means inhibition above about 7%
Jurkat tox – Jurkat T cell cytotoxicity for MetRS hits; hit rate 12% among 1,400; shares compounds with TbMetRS inhib; Jurkat cells viability, ATP luminescence; inhibition, % at 8.3 µM; AID 624413; in the data active means inhibition above about 15%;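 further: 0% = vehicle and 100% = reference inhibitor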
Tb MetRS inh FP – orthogonal test for Trypanosoma brucei MetRS inhibitors | shares compounds with TbMetRS inhib | purified T. brucei MetRS, fluorescence polarization | inhibition, % at 11.9 µM | hit rate 44% among 1,400 | AID 651607; in the data active means inhibition above about 17%;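 further: 0% = vehicle wells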
* marks the source's active call; other numbers are inactive results; · = no result given.

SMILES	Bfl-1 A1 inh	NPR1 activator	MT1-MMP act inh	NPR2 activator	SKN-1 block	TbMetRS inhib	TbMetRS confirm	Jurkat tox	Tb MetRS inh FP
COc1ccc(S[C@]2(C(=O)NCc3ccccc3)CC(=O)N[C@@H]2c2ccc(OC)cc2)cc1	·	2	·	3	·	·	·	·	·
O=C1c2ccccc2-c2cc(Br)ccc2NC1O (stereo not drawn)	·	-1	-2	-2	-2	0	·	·	·
Brc1ccc(CN2CCN(Cc3c[nH]c4ccccc34)CC2)cc1	3	-13	-1	-6	15	11*	42*	13	17*
O=C(NNC(=O)c1ccc(-n2cncn2)c([N+](=O)[O-])c1)c1ccc(Cl)cc1	-1	10	1	8	-2	60*	82*	1	65*
COc1ccccc1NC(=O)c1ccc(-n2ccnc2)c([N+](=O)[O-])c1	1	-2	-1	-4	7	8.8*	27*	15	22*
O=C(CCN1CCN(c2ccccc2F)CC1)c1ccc(Br)cc1	0	·	-3	·	-22	-1	·	·	·
O=C(Nc1cccc2ncccc12)c1ccc(Br)c([N+](=O)[O-])c1	-1	25	0	9	-3	31*	56*	22*	35*
CCOC(=O)NC[C@@]1(C(=O)OC)CC(=O)N(Cc2ccc(Cl)cc2)[C@@H]1c1ccc(OC)cc1	·	-6	·	-7	·	·	·	·	·
COc1ccc(S[C@]2(C(=O)N3CCN(c4ncccn4)CC3)CC(=O)N(c3ccccc3)[C@@H]2c2ccc(OC)cc2)cc1	·	-5	·	-7	·	·	·	·	·
C=CCc1cccc(CNc2nc3ccccc3n2CCC)c1O	0	-14	-8	-9	4	19*	31*	5	18*
O=C(CN1CCSC1=NCc1ccccc1)c1ccc(Cl)cc1	0	-11	1	-9	-5	19*	43*	12	18*
O=C(CN1CCOCC1)Nc1nc(-c2ccccc2)cs1	1	9	-4	4	16	6.7*	2	3	1
COc1cccc(CNC(=O)CCCN2C(=O)COc3ccc(C)cc32)c1OC	·	-3	·	-10	·	·	·	·	·
CN(CC(=O)Nc1ccc(Cl)cc1)C(=O)c1cccc(S(=O)(=O)N(C)C)c1	0	-2	6	1	12	9.1*	19*	5	6
CC(C)(C)c1csc(NC(=O)CSC2=NCCS2)n1	1	-4	0	4	9	6.0*	2	4	8
O=C(NCc1cccnc1)O[C@H]1CC[C@@]23CCCN2C(=O)CCC[C@H]3C1	·	-1	·	-2	·	·	·	·	·
Cc1ccccc1CC(=O)Nc1nnc(-c2cccnc2)s1	·	-1	·	-5	·	·	·	·	·
COc1ccc(-c2nc(=S)c3c(n2CCN2CCOCC2)CC(C)(C)OC3)cc1	-1	4	2	6	0	-1	·	·	·
Fc1ccc2[nH]c3c(N4CCc5ccccc5C4)ncnc3c2c1	0	18	3	27	12	58*	14*	50*	13
C(=C\c1ccco1)/C1=NN(c2ccccc2)C(c2ccco2)C1 (stereo not drawn)	0	·	-49	·	13	0	·	·	·
O=C(Nc1ccc(F)cc1)c1ccc(-n2cncn2)c([N+](=O)[O-])c1	0	-1	5	-3	-2	34*	48*	22*	28*
O=c1c2cc(Br)ccc2[nH]c(=S)n1Cc1ccccn1	0	-9	·	-2	-16	10*	21*	-7	5
CCCCCCc1cc2cc(-c3nnc(-c4ccccc4OC)o3)c(=O)oc2cc1O	0	3	-498	5	33	-1	·	·	·
CC(=O)c1cc(-c2ccccc2S(=O)(=O)NC(C)(C)C)c(=O)n2c1CCC2	·	1	·	-2	·	·	·	·	·
Fc1ccc(CSc2nc3ncc(Br)cc3[nH]2)cc1	0	-7	1	-14	22	3	·	·	·
SMILES	Bfl-1 A1 inh	NPR1 activator	MT1-MMP act inh	NPR2 activator	SKN-1 block	TbMetRS inhib	TbMetRS confirm	Jurkat tox	Tb MetRS inh FP
CN(CC(=O)Nc1ccc(Cl)c(C(F)(F)F)c1)C(=O)/C=C/c1ccco1	0	-3	15	-8	-9	29*	38*	1	21*
c1ccc2c3c([nH]c2c1)-c1[nH]ncc1CC3	0	6	8	-5	15	16*	19*	2	22*
CCCCC(CC)C(=O)NCc1ccccc1OC (stereo not drawn)	2	3	2	-7	-3	0	·	·	·
COc1cc(C2C(C#N)=C(N)Oc3cc4c(cc32)OCO4)cc(OC)c1OC (stereo not drawn)	1	-23	12	-17	-4	1	·	·	·
O=C(C1=C[C@@H](c2ccc(Br)cc2)C[C@@H](OCCCCO)O1)N1CCN(Cc2ccc3c(c2)OCO3)CC1	0	-4	0	-1	-1	9.0*	31*	5	9
Cc1ccc2nc(-c3ccc(SCC(=O)Nc4ccc5c(c4)OCCO5)nc3)[nH]c2c1	-7	2	7	6	-6	7.4*	8.6*	14	18*
Cc1cccc(-c2cccc3c4c([nH]c23)[C@@H]2C[C@H](N(C)C(=O)NC3CCCCC3)[C@H]([C@H](C)O)C(=O)N2CC4)c1	·	-12	·	-4	·	·	·	·	·
O=C(NCCc1nc2ccccc2[nH]1)c1cccc(Br)c1	0	-1	0	1	16	19*	30*	-5	12
O=C(CCC(=O)Nc1ccc(Cl)cc1Cl)NNC(=O)Nc1ccccc1	-1	0	-1	-4	0	13*	26*	0	6
Nc1cccc2nsnc12	-1	0	-1	-3	-14	0	·	·	·
COc1ccc(OCC(O)CNC(=O)Nc2ccc(F)cc2)cc1 (stereo not drawn)	-1	2	0	2	-2	5.7*	18*	-6	15
Cc1ccc(C)c(OCCC(=O)Nc2cccc(S(=O)(=O)NC3=NCCCCC3)c2)c1	2	-7	7	-2	-9	7.0*	22*	6	18*
COc1ccc(-n2c(SCC(=O)Nc3ccc(S(=O)(=O)Nc4nccs4)cc3)nnc2-c2ccccc2)cc1	·	-1	·	-4	·	·	·	·	·
Cc1ccc2nc(-c3ccc(NC(=O)CSc4nnc(-c5cccc(Cl)c5)n4Cc4ccco4)cc3)sc2c1	·	1	·	7	·	·	·	·	·
